This passage reports inhibition results from PubChem BioAssay AID2541 (The Scripps Research Institute Molecular Screening Center, 2010).

The target in the experiment is NADPH oxidase 1 (Homo sapiens) (UniProt Q9Y5S8). Nature of the experiment: cellular NOX1 ROS production inhibition – luminescence, HT29 cells, confirmation (AID 2541). Particulars: luminol ROS chemiluminescence, 1 h, at 3.3 µM, active compounds read high. In a few lines:
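Assay system: HT29 colon epithelial cell line with endogenous NOX1; schedule: compound exposure 1 h before probe; detection: luminol chemiluminescence of intracellular ROS; measure: % inhibition of luminescence; replication: triplicate wells per compound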

Active and inactive are the calls of the source.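 The calls were made as follows: active = inhibition of at least 50%; inactive = inhibition below 50%.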

NADPH oxidase 1 (Homo sapiens), sequence (Q9Y5S8 whole entry, looked up): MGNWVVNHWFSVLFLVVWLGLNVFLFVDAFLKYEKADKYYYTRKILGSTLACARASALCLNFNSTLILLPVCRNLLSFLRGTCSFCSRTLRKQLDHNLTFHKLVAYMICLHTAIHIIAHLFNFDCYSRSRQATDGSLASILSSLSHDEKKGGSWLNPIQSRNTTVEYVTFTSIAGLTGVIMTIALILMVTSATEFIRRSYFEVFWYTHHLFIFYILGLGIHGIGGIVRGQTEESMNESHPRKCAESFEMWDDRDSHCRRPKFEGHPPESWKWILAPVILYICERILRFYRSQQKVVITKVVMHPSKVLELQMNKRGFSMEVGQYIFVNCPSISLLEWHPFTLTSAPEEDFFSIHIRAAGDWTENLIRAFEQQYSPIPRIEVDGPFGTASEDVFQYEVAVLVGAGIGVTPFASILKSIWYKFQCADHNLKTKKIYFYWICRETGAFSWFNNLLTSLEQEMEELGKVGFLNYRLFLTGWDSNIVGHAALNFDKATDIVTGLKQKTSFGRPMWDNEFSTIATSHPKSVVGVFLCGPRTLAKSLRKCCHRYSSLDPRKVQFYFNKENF

In the case of `O=c1c2c(-c3ccc([N+](=O)[O-])cc3)onc2n(-c2ccccc2)c(=O)n1-c1ccccc1`, the inhibition is 29% (inactive).
The result for `CN(C)c1ccc(/C=N/Nc2c(Cl)cncc2Cl)cc1` reads 73.6%; that for `Cc1cc(C)cc(NC(=O)Nc2ccc(N3CCCCC3)cc2)c1`, 74.4%; that for `CC(C)(C)c1csc(NNC(=O)c2ccc(Cl)cc2)n1`, 81.8%.
Regarding `CC(=O)Oc1ccc(OC(C)=O)c2c1[C@@H]1C=C[C@H]2CC1`, the inhibition was 75.9%.
With `Cc1ccccc1C(=O)Oc1ccc(-c2csnn2)cc1`, the inhibition is 54.9%.
Turning to `CC1CN(c2ccc(NC(=S)NN)cc2)CC(C)O1` (stereo unspecified), the inhibition is 59.5%.
For the molecule `Nc1nc(NCc2c(Cl)cccc2Oc2ccccc2)n[nH]1`, the inhibition is 74.1%.
The result for `c1ccc2c(c1)Nc1nc3ccccc3nc1N2` reads 79.7%.
The same measure for `CN(C)c1ccc(NC(=O)Nc2ccc(OCc3ccccc3)cc2)cc1`: 90.2%; for `Nc1nc2[nH]c(=S)[nH]c2c(=O)[nH]1`: 29.6% (inactive); for `Nc1nc(Nc2ccccc2)n[nH]1`: 73.6%.
For `S=C(NNc1nccc(-c2cccnc2)n1)Nc1ccccc1`, the inhibition is 88.4%.
As for `Cc1cc(C(=O)NNc2cc(Cl)ccc2Cl)no1`, the inhibition is 108%.
As for `O=C(Oc1ccccc1N1CCCCC1)c1sc2ccccc2c1Cl`, the inhibition is 84.3%.
Consider `COc1cccc(NC(=S)NNC(=S)NC2CC3CCC2C3)c1` (stereo unspecified), for which the inhibition was 78.9%.
For `COc1cccc(NC(=S)NNc2ccc([N+](=O)[O-])cc2)c1`, the inhibition is 89.2%.
The same measure for `FC(F)(F)c1ccc2c(c1)Nc1ccccc1S2`: 86.9%.
The result for `CC1=CC(=O)C(CCC2=CC(=O)C(C)=CC2=O)=CC1=O` reads 10.4% (inactive); that for `CN(NC=C(C#N)C#N)c1ccccc1[N+](=O)[O-]`, 100%.
As for `O=C(Nc1ccc(Cl)cc1)Oc1ccccc1N1CCSCC1`, the inhibition is 56.4%.
For the molecule `CC(C)(C)c1cc2nc(C(F)(F)F)cc(NNC(=O)Nc3ccc(OC(F)(F)F)cc3)n2n1`, the inhibition was 11.4% (inactive).
For `O=c1c(Cl)c2oc3ccccc3nc-2c2ccccc12`, the inhibition was 56.3%.
In the case of `CC(C)C(=O)NNc1nc2c(c(=O)n(C)c(=O)n2C)n1Cc1ccc(Cl)cc1`, the inhibition was 76.1%.
Take `Nc1nc(NCc2ccccn2)n[nH]1`: the inhibition is 78.6%.
`CCOC(=O)C(=CNNc1ccnc2cc(Cl)ccc12)C(=O)OCC`: the inhibition was 87.5%.
The same measure for `CCS(=O)(=O)c1ccc(O)c(NC(=O)c2ccccc2C(=O)O)c1`: -41.4% (inactive); for `COc1cc2ncnc(NNS(=O)(=O)c3cc(C)c(Cl)cc3C)c2cc1OC`: 93%.
As to `CN(C)c1ccc(NC(=O)Nc2cccs2)cc1`, the inhibition is 48.3% (inactive).
`Cc1cc(S(=O)(=O)NNc2ncnc3c2cnn3C)c(C)cc1Cl`: the inhibition is 102%.
As for `Cn1ncc(C(=O)NC(=O)Nc2ccc(F)cc2)c1[N+](=O)[O-]`, the inhibition is 6.3% (inactive).
The result for `COc1cc(-c2nc(-c3ccccc3)c(-c3ccccc3)[nH]2)ccc1O` reads 84.1%; that for `CCn1c(-c2cc(-c3ccccc3)sc2N)n[nH]c1=S`, -5.1% (inactive); that for `CCOC(=O)c1nsc(/C(C)=N/Nc2ccccc2)c1N`, 16% (inactive).
The result for `CSC1=NS(=O)(=O)c2c(C)nn(C)c2S1` reads 33.3% (inactive).
In the case of `O=c1[nH]c2ccsc2c(=O)n1CCO`, the inhibition was 95.7%.
As to `N#Cc1c(N)sc2c1CCc1ccccc1-2`, the inhibition is 103%.
`O=[N+]([O-])c1cc(C(F)(F)F)ccc1Oc1ccc(-c2nnco2)cc1`: the inhibition was 58.8%.
For `COc1ccc(OC)c(S(=O)(=O)c2ccc([N+](=O)[O-])cc2Cl)c1`, the inhibition is 43.9% (inactive).
`O=C(NNc1c([N+](=O)[O-])cc(C(F)(F)F)cc1[N+](=O)[O-])c1ccco1`: the inhibition is 92.8%.
In the case of `O=C(N/N=C/c1ccc(O)cc1)N/N=C/c1ccc(O)cc1`, the inhibition was 76.7%.
Take `O=C1c2ccccc2C(=O)N1CNc1ccc(N2CCOCC2)cc1`: the inhibition was 11.1% (inactive).
The result for `CCC(=O)Nc1ccc2c(c1)N(CC)C(C)(C)CC2C` (stereo unspecified) reads 65.4%.
Turning to `CCC(=O)N1c2cc(Cl)ccc2-n2c(nn(C(=O)CC)c2=O)N1C(=O)CC`, the inhibition was 81.7%.
In the case of `CCN(CC)c1ccc(N=C2C=CC(=O)c3ccccc32)c(C)c1`, the inhibition is 23.7% (inactive).
In the case of `COC(=O)c1sccc1-c1ccc(CN2CCCc3cc(OC)ccc32)o1`, the inhibition is 74.1%.
For the molecule `O=C(Oc1cccc2[nH]ccc12)c1ccc(C(F)(F)F)cc1`, the inhibition is 30.4% (inactive).
For the molecule `COc1cc2ncnc(NNC(=O)c3cccs3)c2cc1OC`, the inhibition is 70.5%.
Take `O=[N+]([O-])c1cc(C(F)(F)F)cc([N+](=O)[O-])c1Sc1ncc2ccccn12`: the inhibition was -0.1% (inactive).
In the case of `COc1ccc(OC(=O)c2ccc3ncccc3c2)cc1`, the inhibition was 51.6%.
As for `CC[n+]1c(C)csc1Nc1ccc(N2CC(C)OC(C)C2)cc1` (stereo unspecified), the inhibition was 89.3%.
For the molecule `c1ccc2c(c1)NC(c1ccc3c(c1)OCO3)O2` (stereo unspecified), the inhibition was -39.8% (inactive).
Take `Cc1nc(C(F)(F)F)c(C(=O)NNc2ncc(C(F)(F)F)cc2Cl)s1`: the inhibition was 101%.
The result for `COc1ccc2c(c1)CCCN2Cc1c[nH]c2ccccc12` reads 26.5% (inactive); that for `COC(=O)C1=C(Nc2ccc(O)cc2)CSC1`, 63.7%.
On to `Cn1cnc(S(=O)(=O)Nc2ccc(N3CCCCC3)cc2)c1`, for which the inhibition was 77.2%.
On to `COc1ccc(C(=O)NNc2c([N+](=O)[O-])cc(C(F)(F)F)cc2[N+](=O)[O-])cc1`, for which the inhibition was 88.1%.
With `CCC(CO)Nc1nc2c([nH]1)c(=O)n(C)c(=O)n2C` (stereo unspecified), the inhibition was -32.2% (inactive).
Turning to `Cc1cc(Br)c(NC(=S)NNc2ccccc2)c(Br)c1`, the inhibition was 76.9%.
Regarding `O=C(Oc1ccccc1N1CCOCC1)c1cccs1`, the inhibition is 87.8%.
Take `Cn1nc(-c2ccccc2)c(O)c(N=Nc2ccccc2)c1=O`: the inhibition was 88.9%.
Regarding `CCOc1ccccc1Nc1n[nH]c(=S)s1`, the inhibition was 81.5%.
Turning to `NS(=O)(=O)c1ccc(NNC(=O)c2c(F)cccc2Cl)cc1`, the inhibition is 74.3%.
`COc1cccc(C(=O)CSc2nsc(SCC(=O)c3cccc(OC)c3)c2C#N)c1`: the inhibition is 44.1% (inactive).
On to `Cc1ccc(SC#N)c(N)n1`, for which the inhibition was 63.2%.
As for `CC(=O)/C(C=Nc1cc(C)c(O)c(Cl)c1)=C(\C)O`, the inhibition is -27.6% (inactive).
In the case of `S=c1[nH]cc(-c2ccc(Br)cc2)[nH]1`, the inhibition is 70.8%.
As to `COc1ccc(Cl)cc1NC(=O)Nc1ccc(N(C)C)cc1`, the inhibition is 88.8%.
As for `CC(=O)c1ccc(NCN2C(=O)/C(=C\N(C)C)NC2=S)cc1`, the inhibition is 59.2%.
Regarding `Cc1ccc(NCN2C(=O)c3ccc([N+](=O)[O-])cc3C2=O)cc1`, the inhibition was 17.8% (inactive).
For `O=C1C=CC(=O)N1CCc1ccccc1`, the inhibition was 11.1% (inactive).
As for `O=C(Oc1ccccc1N1CCCCC1)c1ccco1`, the inhibition was 95%.
Take `CCN(CC)c1ccc(NC(=O)c2c(F)cccc2F)c(N(CC)CC)n1`: the inhibition was 37.1% (inactive).
As for `CCN(CC)c1ccc(NC(=O)C2CCCCC2)c(N(CC)CC)n1`, the inhibition is 37% (inactive).
In the case of `CCC1=Nc2cccc3cccc(c23)N1`, the inhibition is 14% (inactive).
With `Nc1nc(NCc2ccccc2OC(F)(F)F)n[nH]1`, the inhibition was 78.4%.
For the molecule `COc1ccc(N(C)CC(=O)O)c(C(=O)O)c1`, the inhibition is 75%.
For the molecule `O=C1C=C(I)C(=O)C=C1I`, the inhibition was 60.4%.
The same measure for `O=S(=O)(Nc1ccc(N2CCCCC2)cc1)c1ccccc1`: 85.4%.
Consider `O=C(Nc1ccc(N2CCCCC2)cc1)Nc1ccccc1OC(F)(F)F`, for which the inhibition is 73.9%.
For the molecule `Cc1csc2ncnc(NNS(=O)(=O)c3cc(C(F)(F)F)cc(C(F)(F)F)c3)c12`, the inhibition is 81.6%.
Regarding `ON/C=N/c1nnc(C(F)(F)F)s1`, the inhibition is 63.1%.
With `O=c1[nH][nH]c2cccc(F)c12`, the inhibition is 9.8% (inactive).
For the molecule `COc1ccccc1NNC(=O)c1cc(C(C)(C)C)nn1Cc1ccccc1`, the inhibition was 92.4%.
With `O=C(Nc1ccc(Cl)cc1Cl)c1cc([N+](=O)[O-])cc2c1-c1ccc([N+](=O)[O-])cc1C2=O`, the inhibition is -22.8% (inactive).
`O=c1[nH]nc(N2CCSCC2)[nH]1`: the inhibition is 96.6%.
`CCOC(=O)C1=C(Nc2ccc(OC(C)=O)cc2)C(=O)N(C(C)(C)C)C1`: the inhibition was 72.9%.
The same measure for `CC1(C)CC(Nc2ccc(Nc3ccccc3)cc2)CC(C)(C)N1`: 61.5%; for `Cc1cc(Cl)ccc1NC(=S)NNC(=S)Nc1ccc(F)cc1`: 89%.
`Cc1noc(C)c1C(=O)Nc1ccc(N2CCOCC2)nc1N1CCOCC1`: the inhibition was 97.5%.
For the molecule `O=C(O)/C(=N/Nc1ccccc1O)c1ccccc1`, the inhibition is 62.5%.
On to `Cc1cc(S(=O)(=O)NNc2ncnc3cc(C(C)(C)C)sc23)c(C)cc1Cl`, for which the inhibition was 71%.
`Cc1oc(-c2ccc(Cl)cc2)cc1C(=O)O/N=C(\N)Cc1nc2cccnc2n1C1CC1`: the inhibition is -17.1% (inactive).
The same measure for `COCCCNC(=S)NNC(=S)Nc1ccccc1`: 70.1%.
The same measure for `O=C(NNc1c([N+](=O)[O-])cc(C(F)(F)F)cc1[N+](=O)[O-])c1ccccc1-n1cccc1`: 78%.
For the molecule `O=C(Oc1ccccc1N1CCOCC1)c1cccnc1Oc1ccccc1`, the inhibition is 71.9%.

Broadly, the inhibition is the drop in the measured response relative to a control, in per cent.
